Screens deposited in PubChem by Sanford-Burnham Center for Chemical Genomics.
Compounds with a hit are over-represented: about 1.7% of the library has one in this group of screens.
SUMO1 PPI mod: modulators of human SUMO1-mediated protein-protein interactions | P63165 | SUMO1 binding to a labelled peptide, TR-FRET, 1 h | inhibition, % at 20 µM | 0.33% of 360,000 active | AID 602429; in the data active means inhibition above about 37%
Target sequence (P63165 whole entry, looked up): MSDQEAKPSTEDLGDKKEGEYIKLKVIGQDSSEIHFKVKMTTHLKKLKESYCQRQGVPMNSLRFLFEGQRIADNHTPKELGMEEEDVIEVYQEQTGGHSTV
DNMT1 inh: DNMT1 (human) enzyme inhibition | P26358 | DNMT1 molecular beacon, Hinp1I cleavage, fluorescence | inhibition (reported as % activation of signal), % at 10 µM | 0.83% of 360,000 active | AID 588458; in the data active means inhibition above about 50%
LMPTP block: blocks human LMPTP phosphatase | P24666 | inhibition, % at 20 µM | AID 651560 | 0.22% of 360,000 active | recombinant LMPTP-A, OMFP fluorogenic substrate, fluorescence intensity;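 active means compounds that cut the enzyme signal by at least half of the control window in the single-dose screen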;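 further: plate controls were DMSO wells with enzyme plus substrate for no effect and substrate without enzyme for full effect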
Target sequence (P24666 whole entry, looked up): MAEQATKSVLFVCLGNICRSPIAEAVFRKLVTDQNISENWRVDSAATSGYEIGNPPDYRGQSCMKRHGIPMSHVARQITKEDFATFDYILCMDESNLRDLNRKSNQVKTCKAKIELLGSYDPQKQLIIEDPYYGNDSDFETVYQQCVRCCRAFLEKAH
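test system = LMPTP-A | amount = 0.625 nM LMPTP-A final | reagent = fluorogenic phosphatase substrate OMFP at 400 µM final | incubation = 50 min at room temperature | benchmarks = no-enzyme low control, uninhibited high control | medium = Bis-Tris pH 6.0, DTT, detergent | signal = fluorescence intensity of OMFP turnover product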
Scp1 inh: inhibitors of human Scp-1 phosphatase; Recombinant Scp1, phosphopeptide, malachite green phosphate absorbance; inhibition, % at 20 µM; 0.88% of 340,000 active; AID 493091;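 active means inhibition above about 50% at 20 µM, limit read from the data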;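 further: plate controls were DMSO wells with enzyme for no effect and wells lacking enzyme for full effect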
Target sequence (Q9GZU7 76-261 limits assumed): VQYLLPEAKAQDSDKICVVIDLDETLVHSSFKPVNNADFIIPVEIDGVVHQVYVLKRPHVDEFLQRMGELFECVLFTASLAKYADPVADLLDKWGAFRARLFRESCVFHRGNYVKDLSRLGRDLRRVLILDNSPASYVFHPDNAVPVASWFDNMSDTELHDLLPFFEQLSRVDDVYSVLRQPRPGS
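Assay system: SCP-1 catalytic fragment, aa 76-261 | Buffer or medium: Tris acetate buffer pH 5.5 with MgCl2 and Tween-20 | Compound: One concentration, 20 µM, with 1.0% DMSO | Also added: Phospho 17-mer peptide substrate | Signal: Absorbance at 630 nm | Incubation: 45 min enzyme reaction at room temperature | Measure: % inhibition of SCP-1 phosphate liberation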
STEP block: inhibitors of human striatal-enriched phosphatase STEP | P54829 | recombinant STEP, OMFP fluorogenic substrate, fluorescence | inhibition, % at 20 µM | 0.25% of 360,000 active | AID 588621;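 active means inhibition at 20 µM, scaled per plate between control wells, above about 37%, limit read from the data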;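 further: 0% = DMSO with enzyme and substrate and 100% = substrate only without enzyme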
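Assay system: isolated STEP enzyme / Timing: 20 min at room temperature, dark / Doses: 20 µM, 1% DMSO / Technique: fluorescence intensity, excitation 480 nm, emission 540 nm / Reagent: fluorogenic phosphatase substrate OMFP at 25 µM final / Measure: percent inhibition scaled to no-enzyme and uninhibited-enzyme controls, plate-pattern corrected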
Scp1 confirm: Scp-1 (human) inhibition, single-dose confirmed. AID 540281. inhibition, % at 20 µM. recombinant SCP-1 catalytic domain, phosphate release, malachite green absorbance. shares compounds with Scp1 inh. 61% of 2,500 active;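 further: plate controls were DMSO with enzyme for no effect and buffer wells lacking enzyme for full effect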
MG interference: counter-screen for Scp-1 inhibitors: colorimetric interference. apparent inhibition (interference), % at 20 µM. shares compounds with Scp1 inh. AID 540313. Colorimetric interference counterscreen, malachite green absorbance 630 nm. 2,500 tested, under 10 active;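 further: compounds added after enzyme reaction finished so only phosphate colour detection is probed; plate controls were DMSO wells with completed Scp-1 reaction for no effect and substrate wells lacking enzyme for full effect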
Scp-1 Tm shift: validation of human Scp-1 inhibitors by thermal shift binding. shares compounds with Scp1 inh. Recombinant SCP1, Sypro Orange thermal shift Tm. thermal shift relative to vanadate control, % at 40 µM. 25% of 1,500 active;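 active means substances whose mean melting-temperature shift, as a percentage of the reference inhibitor's shift, reaches about 5.3%, limit read from the data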;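 further: 0% = Tm of DMSO wells and 100% = Tm with sodium orthovanadate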
DNMT1 interf DR: counter-screen for DNMT1 inhibitors: spectral interference, dose response; IC50, µM; shares compounds with DNMT1 inh; 200 tested, under 10 active; molecular beacon fluorescence; call rule not given here
DNMT1 confirm: confirmation of human DNMT1 inhibitors | AID 602385 | DNMT1 molecular beacon HinP1I cleavage, fluorescence | inhibition, % at 10 µM | shares compounds with DNMT1 inh | 8% of 2,300 active;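 active means average inhibition of at least 30% in the single-concentration confirmation test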
Beacon interf: counter-screen for DNMT1 inhibitors: spectral interference; shares compounds with DNMT1 inh; DNMT1 molecular beacon spectral interference counterscreen, fluorescence 485/520; activation (fluorescence interference), % at 10 µM; 1% of 2,300 active; AID 602387;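 active means activation of at least 30% at 10 µM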;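 further: DNMT1 catalytic domain with a HinP1I cleavage step and a FAM/dabcyl DNA beacon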
* marks the source's active call; other numbers are inactive results; x = not tested or not shown.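 How the source made its calls, unless noted: active means inhibition of at least 30% at 20 µM; inactive means the rest.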

SMILES	SUMO1 PPI mod	DNMT1 inh	LMPTP block	Scp1 inh	STEP block	Scp1 confirm	MG interference	Scp-1 Tm shift	DNMT1 confirm	Beacon interf	others
CC(=O)OCC1=C(C(=O)O)N2C(=O)C(NC(=O)c3ccc(COc4cccc(Cl)c4Cl)o3)C2SC1 (centres undefined)	15.3	87.6*	9.3	52.9*	2.3	66.0*	-15.3	3.8	41.3*	3.9	DNMT1 interf DR=>99
Cn1c(NNC(=O)CCC2CCCCC2)cc(=O)n(C)c1=O	4.1	-0.3	-1.1	-1.2	-5.0	-9.7	-12.0	x	x	x
COCc1cc(=O)[nH]c(N2CCN(Cc3ccc4c(c3)OCO4)CC2)n1	3.0	-0.1	-0.5	-0.9	1.5	x	x	x	x	x
NS(=O)(=O)c1ccc(-c2ccc(C=C3C(=O)c4ccccc4C3=O)o2)cc1	-4.0	-0.1	7.6	-11.3	-2.0	x	x	x	x	x
O=C(COC(=O)c1c2c(nc3ccccc13)/C(=C\c1ccco1)CC2)NC1CCCC1	41.8*	97.3*	65.2*	90.7*	17.5	61.0*	-14.2	15.1*	20.1	-2.4
CCc1ccc(NC(=O)COC(=O)/C=C/c2ccco2)cc1	-6.7	50.1*	4.8	67.4*	17.5	62.6*	-0.5	0.2	3.1	2.5
CCOC(=O)C1CCN(c2nc(C)cc(C)c2C#N)CC1	2.3	0.2	0.9	-4.0	3.3	x	x	x	x	x
CC(C)(C)Cc1nnc(NC(=O)Cc2cccs2)s1	3.0	55.9*	21.0	57.7*	8.4	62.9*	-20.8	7.2*	8.5	1.5
CC1CCCCC1NC(=O)COC(=O)c1c2c(nc3ccccc13)/C(=C\c1ccco1)CC2 (centres undefined)	22.3	85.4*	50.4*	50.2*	24.3	60.5*	-8.2	9.4*	10.3	1.8
O=C(Cc1cccs1)Nc1nnc(Cc2ccccc2)s1	4.9	99.2*	42.2	81.6*	12.0	75.8*	-8.5	4.4	7.9	2.4
O=C(CCCCn1c(=O)[nH]c2ccsc2c1=O)NCc1ccc2c(c1)OCO2	-1.6	-1.2	1.0	-11.9	-1.0	x	x	x	x	x
O=C(c1ccccc1F)N1CCCC(N2CCN(Cc3ccc4c(c3)OCO4)CC2)C1 (centres undefined)	1.8	2.3	-1.3	x	3.1	x	x	x	x	x
N#Cc1c(/N=C/c2ccc(-c3ccccc3C(=O)O)o2)sc2c1CCCC2	-8.3	51.7*	3.2	57.4*	17.3	43.4*	-20.8	8.0*	3.0	5.0
O=C(N/N=C/c1cccn1-c1cccc(C(=O)O)c1)Nc1ccccc1	4.1	85.1*	1.5	64.2*	-0.6	49.7*	-14.2	7.0*	1.5	14.0
Cn1c(N)c(C(=O)COC(=O)c2cc(-c3ccco3)nc3ccccc23)c(=O)n(C)c1=O	30.6	109.6*	61.7*	73.2*	7.6	67.0*	-13.9	14.6*	30.9*	-0.5	DNMT1 interf DR=>99
Cc1ccc(SCC(=O)NC(=O)NC2CCCC2)c(C)c1	3.6	0.0	-0.8	1.2	8.2	x	x	x	x	x
COC(=O)C1=CO[C@@H](O[C@@H]2O[C@H](CO)[C@@H](O)[C@H](O)[C@H]2O)C2C1CC(O)O[C@H]2C (some centres undefined)	8.9	6.1	-1.0	-5.9	-0.5	x	x	x	x	x
COc1cccc(-c2[nH]nc3c2C(c2ccsc2)C(C#N)=C(N)O3)c1 (centres undefined)	-5.4	-16.1	-0.6	-10.7	0.3	x	x	x	x	x
